For data set [1], the system named is SH-SY5Y. Put plainly: Neuroprotective activity in human SH-SY5Y cells assessed as reduction in MPP+ induced cytotoxicity by measuring cell viability at 1 uM preincubated for 2 hrs followed by MPP+ addition and measured after 48 hrs by MTT assay (reference value: 45%). The format is functional. (In general: Tetrazolium assays rely on reduction of a dye to a coloured formazan, in cell work by metabolically active cells.)

In data set [2] the target is T1, Amine oxidase [flavin-containing] A (Homo sapiens, UniProt P21397).
T1 sequence (P21397 whole entry): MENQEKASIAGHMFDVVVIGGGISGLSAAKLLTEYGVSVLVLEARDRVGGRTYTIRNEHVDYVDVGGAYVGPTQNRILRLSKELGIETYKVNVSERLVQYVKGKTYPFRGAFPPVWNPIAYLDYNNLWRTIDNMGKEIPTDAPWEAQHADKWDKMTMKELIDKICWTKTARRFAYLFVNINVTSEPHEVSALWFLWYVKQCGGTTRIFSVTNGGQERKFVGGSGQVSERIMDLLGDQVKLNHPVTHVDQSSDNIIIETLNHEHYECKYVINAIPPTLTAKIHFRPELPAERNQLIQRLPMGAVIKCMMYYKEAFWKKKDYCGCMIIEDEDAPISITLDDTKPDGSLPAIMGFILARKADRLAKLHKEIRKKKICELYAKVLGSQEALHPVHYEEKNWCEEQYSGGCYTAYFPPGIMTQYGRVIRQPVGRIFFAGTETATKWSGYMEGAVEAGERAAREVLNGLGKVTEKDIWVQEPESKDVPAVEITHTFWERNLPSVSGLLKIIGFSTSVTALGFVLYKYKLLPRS
The experiment in a line: Inhibition of recombinant human MAO-A using kynuramine as substrate after 20 mins by fluorescence assay.

Data set [3] is described as follows: Cytotoxicity against human SH-SY5Y cells assessed as cell viability at 10 uM after 48 hrs by MTT assay (reference value: 100%). Format: cell-based. To be noted: read-out: Activity. In short, it runs like this: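 SH-SY5Y cells exposed to compound at 10, 50 or 100 µM for 48 h; viability by MTT, read spectrophotometrically. DMSO vehicle-treated cells set as 100% viability. Mean ± SEM, n = 3 with four fields per repeat; ANOVA.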

The target of data set [4] is Glutamate [NMDA] receptor (Homo sapiens) (UniProt Q05586+Q12879+Q13224+O15399+O60391+Q14957+Q8TCU5). Put plainly: Antagonist activity at NMDA receptor in human SH-SY5Y cells assessed as reduction in NMDA/glycine-stimulated calcium influx at 10 uM preincubated for 30 mins in presence of Mag-Fura-2/AM dye followed by NMDA/glycine stimulation and measured over 35 secs by fluorescence assay (reference value: 100%). Format: cell-based. In short, it runs like this: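 SH-SY5Y cells loaded with ratiometric Ca indicator Mag-Fura-2/AM, incubated with compound at 10 µM for 30 min at 37 °C, then stimulated with concentrated NMDA/glycine solution; fluorescence change from cytosolic Ca rise read on plate reader. % NMDAr inhibition calculated relative to MK-801 (10 µM); DMSO vehicle. Mean of at least 9 independent experiments.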

Data set [5] deals with T2, Amine oxidase [flavin-containing] B (Homo sapiens, UniProt P27338).
T2 sequence (P27338 whole entry): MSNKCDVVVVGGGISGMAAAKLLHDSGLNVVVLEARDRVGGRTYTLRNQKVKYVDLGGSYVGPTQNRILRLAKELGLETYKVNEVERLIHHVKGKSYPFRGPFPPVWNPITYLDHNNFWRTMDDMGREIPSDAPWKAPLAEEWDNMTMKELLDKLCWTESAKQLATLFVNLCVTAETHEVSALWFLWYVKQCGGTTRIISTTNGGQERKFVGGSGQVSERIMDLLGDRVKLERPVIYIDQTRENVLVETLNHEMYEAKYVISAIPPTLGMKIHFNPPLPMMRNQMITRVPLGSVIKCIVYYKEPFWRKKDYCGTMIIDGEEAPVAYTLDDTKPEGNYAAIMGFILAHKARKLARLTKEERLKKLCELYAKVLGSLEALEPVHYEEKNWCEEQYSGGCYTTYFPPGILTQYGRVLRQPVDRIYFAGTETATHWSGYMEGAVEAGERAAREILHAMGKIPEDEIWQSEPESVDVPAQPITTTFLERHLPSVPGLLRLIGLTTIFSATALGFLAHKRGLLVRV
The experiment in a line: Inhibition of recombinant human MAO-B using kynuramine as substrate after 20 mins by fluorescence assay.

In data set [6] the test system is SH-SY5Y. The experiment in a line: Neuroprotective activity in human SH-SY5Y cells assessed as reduction in MPP+ induced cytotoxicity at 5 to 10 uM preincubated for 2 hrs followed by MPP+ addition measured after 48 hrs by MTT assay. Format: functional, cell-based.
In data set [7] the target is T1, Amine oxidase [flavin-containing] A. The experiment in a line: Irreversible inhibition of recombinant human MAO-A at 2 times IC50 preincubated up to 60 mins followed by kynuramine substrate addition and measured after 20 mins by fluorescence assay. In short, it runs like this:
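Recombinant human MAO-A is preincubated with inhibitor for 0, 15, 30 or 60 min, then the kynuramine reaction is started. Residual oxidation rate is read as 4-hydroxyquinoline fluorescence (RFU). Results are the mean of three independent experiments.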

For data set [8], the target named is T2, Amine oxidase [flavin-containing] B. The experiment in a line: Reversible inhibition of recombinant human MAO-B at 2 times IC50 preincubated up to 60 mins followed by kynuramine substrate addition and measured after 20 mins by fluorescence assay.
Data set [9] concerns the target Voltage-gated L-type calcium channel (Homo sapiens, UniProt Q13936+Q13698+Q01668+O60840). Put plainly: Inhibition of voltage-dependent L-type calcium channel in human SH-SY5Y cells assessed as reduction in KCl-stimulated calcium influx at 100 uM preincubated for 30 mins in presence of Mag-Fura-2/AM dye followed by KCl stimulation and measured over 35 secs by fluorescence assay. Format: cell-based. To be noted: 35 s.

The target of data set [10] is T2, Amine oxidase [flavin-containing] B. The experiment in a line: Inhibition of recombinant human MAO-B using kynuramine as substrate after 20 mins by fluorescence assay relative to control. In short, it runs like this: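 Recombinant human MAO-B oxidises kynuramine. The product, 4-hydroxyquinoline, is read by fluorescence in the supernatant (excitation 310 nm, emission 400 nm).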

16 molecules from ChEMBL document CHEMBL4330068, “Design, synthesis and evaluation of pentacycloundecane and hexacycloundecane propargylamine derivatives as multifunctional neuroprotective agents” (Eur J Med Chem, 2019) can be followed below.

Active and inactive are the calls of the source. The calls are words filed in the database; no cut-off is given here.

A word on the IC50: it is the concentration that gives 50% inhibition. What is called inhibition is the change of the read-out against control, counted positive when it falls. Consider `NCc1ccc(CN2C3C4C5CC6C7C5C3C7C2(O)C64)cc1` (stereo unspecified), for which the Activity in [1] worked out at 46%. Further, the IC50 in data set [2] and in data set [5] was greater than 100 µM in each case. In [3], the viability at 48 h, 10 µM turned out to be 107%. The inhibition in data set [4] worked out at 59%. The result in [6] was Active.
For `C#CCNCc1ccc(CNC23OC4C5C6CC(C7C6C4C72)C53)cc1` (stereo unspecified), the inhibition in [4] is 31.4%.
`C#CCNCc1ccc(CN2C3C4C5CC6C7C5C3C7C2(O)C64)cc1` (stereo unspecified): the Activity in data set [1] was 43%. Moreover, the figures for the IC50 in data set [2] and in data set [5] were 56.2 µM and 3.8 µM, respectively. For the same molecule, the “inhibition (INH)” value in data set [7] and in data set [8] was “Active” throughout. The viability at 48 h, 10 µM in data set [3] came out at 98%. The inhibition in data set [4] came to 0.6%. The result in data set [6] was Active.
With `C#CCNC12OC3C4C5CC(C6C5C3C61)C42` (stereo unspecified), the “inhibition (INH)” value in data set [9] was “Not Active”. In data set [4], the inhibition result is “inactive”.
Consider `Nc1ccc(CNC23OC4C5C6CC(C7C6C4C72)C53)cc1` (stereo unspecified), for which the inhibition result in data set [4] is “inactive”.
Same read-out and setting: with `NCc1ccc(C/N=C2/C3C4CC5C6C4C2C6C2(OCCO2)C53)cc1` (stereo unspecified) the figure was 49.5%; with `c1cc(C/N=C2\C3C4CC5C6C4C2C6C2(OCCO2)C53)ccc1C/N=C1/C2C3CC4C5C3C1C5C1(OCCO1)C42` (stereo unspecified), 70.5%; with `C#CCNCc1ccc(CNC2C3C4CC5C6C4C2C6C2(OCCO2)C53)cc1` (stereo unspecified), 63.9%.
For the molecule `Nc1ccc(C/N=C2/C3C4CC5C6C4C2C6C2(OCCO2)C53)cc1` (stereo unspecified), the inhibition in [4] turned out to be 63.1%.
On the same count and under the same terms, in the case of `ClCc1ccc(CNC23OC4C5C6CC(C7C6C4C72)C53)cc1` (stereo unspecified) it was 26.1%.
With `Nc1ccc(CN2C3C4C5CC6C7C5C3C7C2(O)C64)cc1` (stereo unspecified), the Activity in [1] was 31%. Also, the IC50 in data set [2] and in data set [5] was greater than 100 µM each time. In data set [3], the viability at 48 h, 10 µM came out at 101%. Also, in data set [4], the inhibition was found to be 11.9%. Besides, the result in data set [6] was Active.
For the molecule `c1ccc(CNC23OC4C5C6CC(C7C6C4C72)C53)cc1` (stereo unspecified), the Activity in [1] amounted to 66%. The IC50 in data set [2] and in data set [5] was greater than 100 µM each time. Also, the viability at 48 h, 10 µM in [3] worked out at 86%. For the same molecule, in data set [4], the inhibition was 32.5%. The result in data set [6] was Active.
As to `COCCOC(=O)C1=C(C)NC(C)=C(C(=O)OC(C)C)C1c1cccc([N+](=O)[O-])c1` (stereo unspecified), the inhibition entry in data set [4] is “inactive”.
As for `C#CCN1C2C3C4CC5C6C4C2C6C1(O)C53` (stereo unspecified), the results for the “inhibition (INH)” value in data set [9] and in data set [10] were “Not Active” and 6%, respectively. In addition, in data set [4], the inhibition came to 4%.
For `NCc1ccc(CNC2C3C4CC5C6C4C2C6C2(OCCO2)C53)cc1` (stereo unspecified), the inhibition entry in [4] was “inactive”.
Still for that read-out and setting: in the case of `C#CCNCc1ccc(C/N=C2/C3C4CC5C6C4C2C6C2(OCCO2)C53)cc1` (stereo unspecified) it was 88.3%.
